Published values gathered from unrelated publications.
Protocols differ between the studies behind these lines. Values after ≈ are worked out from the molar mass of the structure shown.

SMILES | organism | test | test system | conditions | measurement | value
CCOC(=O)c1nc2ccccc2c(=O)n1Cc1cn(-c2ccccc2OC)nn1 | Nakaseomyces glabratus | microbial growth, broth dilution | ATCC90030 | 24 h | IC50 | 81.8 µg/mL
O=C1NC(=S)S/C1=C\c1ccc(-c2ccc(N(c3ccccc3)c3ccccc3)cc2)c2ccccc12 | Bacillus subtilis | microbial killing, broth dilution | ATCC6633 | – | MBC | > 1000 µg/mL
CC1(C)S[C@@H]2[C@H](NC(=O)[C@H](N)c3ccccc3)C(=O)N2[C@H]1C(=O)O | Listeria monocytogenes | microbial growth, agar dilution | – | 26.93 µM | inhibition | 100%
CCOC(=O)c1nc2ccccc2c(=O)n1Cc1cn(-c2ccc(C)cc2)nn1 | Nakaseomyces glabratus | microbial growth, broth dilution | ATCC90030 | 24 h | IC50 | 8.4 µg/mL
CCCCCCC/C=C/C(=O)N1C(=O)/C(=C(\O)C2CCNCC2)C(=O)C1CC(C)C (centres unmarked) | Proteus vulgaris | microbial growth | ATCC33420 | – | MIC | 200 µg/mL (≈ 478 µM)
C[C@@H]1[C@H](O)[C@@H](C)/C=C/C=C/C=C/C=C/C=C/C=C/C=C/[C@H](O[C@@H]2O[C@H](C)[C@@H](O)[C@H](N)[C@@H]2O)C[C@@H]2O[C@](O)(C[C@@H](O)C[C@@H](O)[C@H](O)CC[C@@H](O)C[C@@H](O)CC(=O)O[C@H]1C)C[C@H](O)[C@H]2C(=O)O | Cryptococcus neoformans | microbial growth | ATCC90113 | – | IC50 | 0.75 µg/mL
CCCCCCC/C=C/C(=O)N1C(=O)/C(=C(\O)c2ccncc2)C(=O)C1CC(C)C (centres unmarked) | Proteus vulgaris | microbial growth | ATCC33420 | – | MIC | > 200 µg/mL
N#CC(=Cc1ccccc1O)C1=NC(=O)C(=Cc2cn(-c3ccccc3)nc2-c2ccccc2)S1 | Bacillus subtilis | microbial growth, well diffusion | – | 100000 µg/mL | inhibition zone | 25 mm
O=C(O)c1nc2ccccc2c(=O)n1Cc1cn(-c2ccc(F)cc2)nn1 | Nakaseomyces glabratus | microbial growth, broth dilution | ATCC90030 | 24 h | IC50 | 422 µg/mL
C[C@@H](c1ncncc1F)[C@](O)(Cn1cncn1)c1ccc(F)cc1F | Acanthamoeba polyphaga | parasite growth, resazurin | – | 7 days | IC50 | 55.3 µM
CC(C)Oc1c(NC(=O)c2ccc(NC(=O)[C@H](CC(N)=O)NC(=O)c3ccc(NC(=O)c4ccc(C#N)cn4)cc3)cc2)ccc(C(=O)Nc2ccc(C(=O)O)cc2)c1O | Proteus vulgaris | microbial growth | DSM2140 | – | MIC | 0.06 µg/mL (≈ 0.0738 µM)
O=C1NC(=S)S/C1=C\c1c2ccccc2c(-c2ccc(N(c3ccccc3)c3ccccc3)cc2)c2ccccc12 | Bacillus subtilis | microbial killing, broth dilution | ATCC6633 | – | MBC | > 1000 µg/mL
N#CC(=Cc1cn(-c2ccccc2)nc1-c1ccccc1)C1=NC(=O)CS1 | Bacillus subtilis | microbial growth, well diffusion | – | 100000 µg/mL | inhibition zone | 29 mm
CCOC(=O)c1nc2ccccc2c(=O)n1Cc1cn(-c2cccc(F)c2)nn1 | Nakaseomyces glabratus | microbial growth, broth dilution | ATCC90030 | 24 h | IC50 | 365 µg/mL
Cc1c(NN=C2SC(CC#N)=NC2=O)c(=O)n(-c2ccccc2)n1C | Bacillus subtilis | microbial growth, well diffusion | – | 100000 µg/mL | inhibition zone | 14 mm
C[C@@H]1[C@H](O)[C@@H](C)/C=C/C=C/C=C/C=C/C=C/C=C/C=C/[C@H](O[C@@H]2O[C@H](C)[C@@H](O)[C@H](N)[C@@H]2O)C[C@@H]2O[C@](O)(C[C@@H](O)C[C@@H](O)[C@H](O)CC[C@@H](O)C[C@@H](O)CC(=O)O[C@H]1C)C[C@H](O)[C@H]2C(=O)O | Cryptococcus neoformans | microbial killing | ATCC90113 | – | MFC | 2.5 µg/mL (≈ 2.71 µM)
CCOC(=O)C=c1[nH]c(=O)c(=Cc2cn(-c3ccccc3)nc2-c2ccc(C)cc2)s1 | Bacillus subtilis | microbial growth, well diffusion | – | 100000 µg/mL | inhibition zone | 13 mm
CCCCCCC/C=C/C(=O)N1C(=O)/C(=C(/C)O)C(=O)C1Cc1ccc(O)cc1 (centres unmarked) | Proteus vulgaris | microbial growth | ATCC33420 | – | MIC | > 200 µg/mL
Cc1c(NN=C2SC(C(C#N)=Cc3ccc(Cl)cc3)=NC2=O)c(=O)n(-c2ccccc2)n1C | Bacillus subtilis | microbial growth, well diffusion | – | 100000 µg/mL | inhibition zone | 17 mm
CCCCCCC/C=C/C(=O)N1C(=O)/C(=C(/C)O)C(=O)C1CO (centres unmarked) | Proteus vulgaris | microbial growth | ATCC33420 | – | MIC | > 200 µg/mL
